The values that follow come from ChEMBL document CHEMBL4014336 (J Med Chem, 2017).

SMILES strings stand for the structures.

Data set [1] is described as follows: (§1) Metabolic stability in mouse liver microsomes assessed as parent compound remaining after 10 mins. The data set is classed as ADME, microsome. The conditions noted are these: liver microsomes, read-out: Stability. An outline of the steps: (§2)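 Parent compound remaining after a 10 min incubation with human, mouse or rat liver microsomes.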
In general terms: Microsomes from liver hold many membrane-bound enzymes, among them those of drug oxidation.

Data set [2] can be described thus: (§3) Metabolic stability in human liver microsomes assessed as parent compound remaining after 10 mins. The data set is classed as ADME, microsome. As to conditions: liver microsomes, read-out: Stability. An outline of the steps:
as §2

Data set [3] in a line: (§4) Metabolic stability in rat liver microsomes assessed as parent compound remaining after 10 mins. The data set is classed as ADME, microsome. As to conditions: liver microsomes, read-out: Stability. An outline of the steps: as §2
The target in data set [4] is T1, Nuclear receptor subfamily 1 group I member 2 (Homo sapiens, UniProt O75469).
T1 sequence (O75469 whole entry): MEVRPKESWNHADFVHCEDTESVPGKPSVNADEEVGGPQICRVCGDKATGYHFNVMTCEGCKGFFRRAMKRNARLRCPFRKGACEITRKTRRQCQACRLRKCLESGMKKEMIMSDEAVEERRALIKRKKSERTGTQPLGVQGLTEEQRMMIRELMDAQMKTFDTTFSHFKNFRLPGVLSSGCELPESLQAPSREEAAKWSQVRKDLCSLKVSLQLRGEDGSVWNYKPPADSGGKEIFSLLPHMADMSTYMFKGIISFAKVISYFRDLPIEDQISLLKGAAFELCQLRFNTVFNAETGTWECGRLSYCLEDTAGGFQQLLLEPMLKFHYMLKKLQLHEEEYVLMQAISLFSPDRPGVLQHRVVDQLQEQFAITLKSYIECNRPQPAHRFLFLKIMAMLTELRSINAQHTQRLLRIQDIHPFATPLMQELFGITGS
In words: Activation of PXR (unknown origin). Type of data set: ADME. An outline of the steps: (§5)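 PXR transactivation assay; EC50 and maximal activation (Ymax, % of control) reported.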

Another data set concerns the target PXR (Homo sapiens, UniProt O75469). Briefly: Activation of PXR (unknown origin) relative to control. The data set is classed as ADME. An outline of the steps: as §5
For the next data set, the system named is Mus musculus. Briefly: In vivo inhibition of 11beta-HSD1 in po dosed non-fasting diet-induced obese mouse assessed as decrease in corticosterone excursion in plasma pretreated for 60 mins followed by DHC administration measured up to 120 mins by enzyme immunosorbent assay. Type of data set: functional. An outline of the steps: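 Nonfasting diet-induced obese male mice, groups of n = 6 matched for body weight; tail bleed at −60 min, then oral vehicle (0.5% Methocel, 0.1% Tween 80 in water) or drug. At 60 min, bleed and oral DHC 10 mg/kg. Bleeds at 30, 60 and 120 min post-DHC. Plasma corticosterone measured by enzyme immunosorbent assay; drug levels in terminal bleed.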

The target in data set [5] is 11-beta-hydroxysteroid dehydrogenase 1 (Mus musculus, UniProt P50172).
Sequence of 11-beta-hydroxysteroid dehydrogenase 1 (P50172 whole entry): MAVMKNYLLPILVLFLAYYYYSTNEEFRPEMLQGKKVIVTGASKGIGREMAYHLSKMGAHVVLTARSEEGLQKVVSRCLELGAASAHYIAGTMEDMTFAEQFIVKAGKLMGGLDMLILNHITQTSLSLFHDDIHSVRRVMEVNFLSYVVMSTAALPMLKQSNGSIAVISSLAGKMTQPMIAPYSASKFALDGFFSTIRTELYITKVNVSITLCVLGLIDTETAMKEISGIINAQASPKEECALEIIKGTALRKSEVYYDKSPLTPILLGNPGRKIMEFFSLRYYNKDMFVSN
Data set [6] concerns Liver. The data set is described as §4. Type of data set: ADME, microsome. The conditions noted are these: microsomes, 10 min. An outline of the steps:
as §2

Data set [7] in a line: Metabolic stability in mouse liver microsomes assessed as UGT-mediated glucuronidation of compound by measuring half life in presence of UDPGA. The data set is classed as ADME. An outline of the steps: (§6)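 Liver microsomal glucuronidation incubations in the presence of UDPGA; parent half-life determined.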
A short description of data set [8]: Metabolic stability in human liver microsomes assessed as UGT-mediated glucuronidation of compound by measuring half life in presence of UDPGA. Type of data set: ADME. An outline of the steps: as §6
A short description of data set [9]: Inhibition of cynomolgus monkey 11beta-HSD1. Also on record: species or system Macaca fascicularis.
Data set [10] relates to Liver. Described as §1. As to conditions: microsomes, 10 min. Type of data set: ADME, microsome. An outline of the steps: as §2
For data set [11], the system named is Liver. Described as §3. Type of data set: ADME, microsome. As to conditions: microsomes, 10 min. An outline of the steps:
as §2

`O=C(CC1(C2CCCCC2)C2CC3CC1CC(C2)C3O)N1CC(O)C1` (racemic): the values for the remaining at 10 min in data set [1], in data set [2] and in data set [3] were 24%, 100% and 14%, respectively.

Take `O=C(CC1(c2ccc(F)cc2)C2CC3CC(C2)CC1C3)N1CC(O)C1` (configuration not stated): the midpoint of the response in [4], the EC50, lay at 6.7 µM. The Emax (commonly the size of the effect at its maximum, as opposed to the concentration needed) on PXR came to 37%.

On to `O=C(CC1(Cc2ccccc2)C2CC3CC1CC(C2)C3O)N1CC(O)C1` (racemic), for which the remaining at 10 min in data set [1] worked out at 33%; in data set [2] it was 63%; in data set [3], 3%.

`O=C(CC1(c2cccnc2)C2CC3CC1CC(C2)C3O)N1CC(O)C1` (racemic): the remaining at 10 min in [1] is 58%; in data set [2], 86%; in [3], 92%.

As for `O=C(CC1(c2ccc(F)cc2)C2CC3CC1CC(F)(C3)C2)N1CC(O)C1` (configuration not stated), the EC50 – broadly, the midpoint of the concentration-response curve – in data set [4] was over 25 µM. Also, the remaining at 10 min in data set [1] was in the range of 13 to 38%; in data set [2] it was 38 to 69%; in data set [3] it was 5 to 9%.

For the compound `Cc1cccc(C2(CC(=O)N3CC(O)C3)C3CC4CC2CC(C3)C4O)c1` (racemic), the values for the remaining at 10 min in data set [1], in data set [2] and in data set [3] were 54%, 84% and 22%, respectively.

Consider `O=C(CC1(c2ccccc2)C2CC3CC1CC(C2)C3O)N1CC(O)C1` (stereo in doubt; form 2), for which, in the data set on Mus musculus, the inhibition result was “Dose-dependent effect”.

In turn, `COC12CC3CC(C1)C(CC(=O)N1CC(O)C1)(c1ccc(F)cc1)C(C3)C2` (configuration not stated) registered an EC50 in [4] of over 50 µM. Besides, the remaining at 10 min lay in the range of 17 to 55% in data set [1], 27 to 72% in data set [2] and 6 to 14% in data set [3].

As to `O=C(CC1(c2ccc(C(F)(F)F)cc2)C2CC3CC1CC(C2)C3O)N1CC(O)C1` (racemic), the remaining at 10 min in data set [1] amounted to 71%; in data set [2], 57%; in data set [3], 0%.

As to `NC(=O)C1C2CC3CC1CC(C2)C3(CC(=O)N1CC(O)C1)c1ccc(F)cc1` (racemic), the values for the remaining at 10 min in [1], in data set [2] and in data set [3] were 99%, 100% and 92%, respectively.

With `O=C(CC1(c2ccc(-c3ccncc3)cc2)C2CC3CC1CC(C2)C3O)N1CC(O)C1` (racemic), the remaining at 10 min in data set [1] was determined as 42%; in [2], 28%; in [3], 53%.

As for `Cc1ccccc1C1(CC(=O)N2CC(O)C2)C2CC3CC1CC(C2)C3O` (racemic), the remaining at 10 min in data set [1] turned out to be 77%; in data set [2], 62%; in data set [3] it was 25%.

Consider `COc1ccc(C2(CC(=O)N3CC(O)C3)C3CC4CC2CC(C3)C4O)cc1` (racemic), for which the values for the remaining at 10 min in data set [1], in [2] and in [3] were 71%, 98% and 70%, respectively.

In the case of `CS(=O)(=O)c1ccc(C2(CC(=O)N3CC(O)C3)C3CC4CC2CC(C3)C4O)cc1` (racemic), the remaining at 10 min in data set [1] is 100%; in data set [2] it was 100%; in data set [3], 98%.

Consider `O=C(CC1(c2cccc(Cl)c2)C2CC3CC1CC(C2)C3O)N1CC(O)C1` (racemic), for which the results for the remaining at 10 min in data set [1], in [2] and in data set [3] were 66%, 85% and 37%, respectively.

For the compound `NC(=O)C12CC3CC(C1)C(CC(=O)N1CC(O)C1)(c1ccc(F)cc1)C(C3)C2` (configuration not stated), the EC50 in [4] was over 50 µM. The remaining at 10 min in data set [1] was 73 to 77%; in data set [2], 82 to 100%; in [3], 62 to 79%.

Turning to `N#CC1C2CC3CC1CC(C2)C3(CC(=O)N1CC(O)C1)c1ccc(F)cc1` (racemic), the remaining at 10 min in [1] amounted to 47%; in data set [2] it was 53%; in [3], 27%.

On to `O=C(CC1(c2ccc(F)cc2)C2CC3CC(C2)CC1C3)N1CC[C@@H]1CO` (some centres not stated), for which, in data set [5], the IC50 (commonly the concentration at which inhibition is half-maximal) was determined as 0.012 µM.

Consider `O=C(CC1(c2ccc(F)cc2)C2CC3CC1CC(C2)C3O)N1CC(O)C1` (racemic), for which half-maximal inhibition in [5] (IC50) was put at 0.043 µM. Further, in data set [4], the 50% effective concentration (EC50) was over 50 µM. Also, the remaining at 10 min in data set [1] came out at 92%; in data set [2], 95%. Also, at PXR, the Emax came to 4%. For the same compound, in the data set on Liver [6], the Stability stood at 88%.

In the case of `O=C(CC1(c2ccc(F)cc2)C2CC3CC1CC(O)(C3)C2)N1CC(O)C1` (configuration not stated), the EC50 in data set [4] is over 50 µM. The remaining at 10 min in data set [1] is 80 to 100%; in data set [2], 100%; in data set [3], 82 to 85%.

For the compound `N#CC12CC3CC(C1)C(CC(=O)N1CC(O)C1)(c1ccc(F)cc1)C(C3)C2` (configuration not stated), the concentration giving a half-maximal response (EC50) in data set [4] is over 50 µM. The figures for the remaining at 10 min in data set [1], in data set [2] and in data set [3] were 42%, 62% and 46%, respectively.

Consider `NC(=O)CC1(c2ccc(F)cc2)C2CC3CC(C2)CC1C3` (configuration not stated), for which the half-life in [7] and in [8] was over 2 h throughout.

In turn, `O=C(CC1(c2ccccc2)C2CC3CC1CC(C2)C3O)N1CC(O)C1` (racemic) [BMS-816336] showed an IC50 in data set [5] of 0.068 µM. Further, the remaining at 10 min worked out at 82% in data set [1] and 88% in data set [2]. In the data set with Liver [6], the Stability is 72%.

For `N#Cc1ccc(C2(CC(=O)N3CC(O)C3)C3CC4CC2CC(C3)C4O)cc1` (racemic), the remaining at 10 min in [1] was 87%; in [2], 100%; in data set [3], 95%.

In data set [4], `CC1(O)C2CC3CC(C2)C(CC(=O)N2CC(O)C2)(c2ccc(F)cc2)C1C3` (racemic) showed an EC50 of over 50 µM. Besides, the results for the remaining at 10 min in [1], in [2] and in data set [3] were 17%, 41% and 23%, respectively.

`CC1(O)C2CC3CC1CC(C2)C3(CC(=O)N1CC(O)C1)c1ccc(F)cc1` (racemic): the values for the remaining at 10 min in [1], in [2] and in data set [3] were 66%, 84% and 47%, respectively.

Compound `O=C(CC1(c2ccc(F)cc2)C2CC3CC(C2)CC1(O)C3)N1CC(O)C1` (racemic) registered a 50% effective concentration (EC50) in data set [4] of over 50 µM. The remaining at 10 min worked out at 11% in [1], 25% in data set [2] and 2% in data set [3].

Turning to `O=C(CC1(c2ccccc2)C2CC3CC1CC(C2)C3O)N1CC(O)C1` (stereo in doubt; form 1), the midpoint of inhibition in data set [9], the IC50, lay at 0.016 µM. Moreover, the Stability turned out to be 65% in the data set on Liver [10], 89% in the data set with Liver [11] and 36% with Liver [6].

`O=C(CC1(c2ccc(-c3ccc(F)cc3)cc2)C2CC3CC1CC(C2)C3O)N1CC(O)C1` (racemic): the figures for the remaining at 10 min in [1], in [2] and in data set [3] were 10%, 39% and 5%, respectively.

The compound `O=C(CC1(c2ccc(F)cc2)C2CC3CC1CC(C2)C3O)N1CC(O)C1` (single isomer, unassigned; enantiomer 2) showed a half-maximal inhibitory concentration (IC50) in [9] of 0.0069 µM. In addition, the Stability turned out to be 82% in the data set with Liver [10], 90% in the data set on Liver [11] and 75% in the data set with Liver [6].

For `O=C(CC1(c2ccc(F)cc2)C2CC3CC1CC(C2)C3O)N1CC(O)C1` (stereo in doubt), the results for the 50% inhibitory concentration (IC50) in data set [5] and in [9] were 0.15 µM and 0.0248 µM, respectively. In addition, the Stability stood at 78% in the data set with Liver [10], 85% with Liver [11] and 58% in the data set with Liver [6].

In the case of `O=C(CC1(c2ccc(Cl)cc2)C2CC3CC1CC(C2)C3O)N1CC(O)C1` (racemic), the results for the remaining at 10 min in data set [1], in [2] and in data set [3] were 73%, 81% and 58%, respectively.

On to `Fc1ccc(C2(Cc3nnn[nH]3)C3CC4CC(C3)CC2C4)cc1` (configuration not stated), for which the results for the half-life in [7] and in data set [8] were over 1 h and over 2 h, respectively.

Compound `O=C(CC1(c2ccc(F)cc2)C2CC3CC(C2)CC1C3)N1CC[C@H]1CO` (some centres not stated) gave an IC50 in data set [5] of 1.85 µM.

As for `Cc1ccc(C2(CC(=O)N3CC(O)C3)C3CC4CC2CC(C3)C4O)cc1` (racemic), the remaining at 10 min in data set [1] came out at 72%; in data set [2] it was 75%; in [3], 26%.

Regarding `O=C(CC1(c2ccncc2)C2CC3CC1CC(C2)C3O)N1CC(O)C1` (racemic), the remaining at 10 min was 94% in data set [1], 92% in [2] and 100% in data set [3].

For the compound `O=C(CC1(c2ccccn2)C2CC3CC1CC(C2)C3O)N1CC(O)C1` (racemic), the remaining at 10 min in data set [1] is 93%; in [2], 100%; in data set [3], 90%.
